Source: ChEMBL document CHEMBL4622968, “Discovery of [1,2,4]triazolo[4,3-a]pyridines as potent Smoothened inhibitors targeting the Hedgehog pathway with improved antitumor activity in vivo” (Bioorg Med Chem, 2020)
Active and inactive are the calls of the source. The calls are words filed in the database; no cut-off is given here.

Key:
MDA-MB-468 [1] = assay: Antiproliferation activity against human MDA-MB-468 cells assessed as reduction in cell viability incubated for 72 hr by MTT assay; format: functional, cell-based; conditions: MDA-MB-468, 72 h
Method in brief: (§1)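 MTT assay. Cells were plated overnight and exposed to a range of concentrations for 72 h. MTT was then added for 4 h and absorbance read at 570 nm. Inhibition% = [(control − compound)/(control − blank)] × 100. IC50 was fitted from the curves. Mean ± S.D. of 3–5 separate experiments. RPMI 1640 + 10% FBS; MCF10A in DMEM/F12 with 5% horse serum, EGF, hydrocortisone, insulin and cholera toxin.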

HeLa = assay: Antiproliferation activity against human HeLa cells assessed as reduction in cell viability incubated for 72 hrs by MTT assay; format: functional, cell-based; method in brief: as §1
MDA-MB-231 [2] = assay: Antiproliferation activity against human MDA-MB-231 cells assessed as reduction in cell viability incubated for 72 hrs measured after 4 hrs by MTT assay; format: functional, cell-based; method in brief: as §1
MDA-MB-468 [3] = assay: Induction of cell cycle arrest in human MDA-MB-468 cells assessed as cell accumulation at S phase at 28 uM incubated for 48 hrs by propidium iodide staining-based flow cytometric analysis (reference value: 34.20 %); format: functional
Method in brief: (§2)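 Cells were seeded at 1.2×10^5 per well and treated for 48 h (MDA-MB-468: 14, 28, 56 μM). Cells were fixed in 75% ethanol at −20 °C overnight, stained with PI and analysed by flow cytometry. Mean ± S.D. of three independent experiments versus DMSO.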

MDA-MB-468 [4] = assay: Induction of apoptosis in human MDA-MB-468 cells assessed as early apoptotic cells at 28 uM incubated for 48 hrs by annexin-V-FITC staining based flow cytometric method (reference value: 2.00 %); format: functional
[5] = Acute toxicity in Kunming mouse assessed as mortality at 3008 mg/kg, ig observed for 14 days relative to control; format: organism-based; conditions: in vivo, po, read-out: Activity
Method in brief: (§3)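 Kunming mice, groups of 5 female and 5 male per dose, dosed once by gavage at graded doses; mortality recorded over 14 days as dead/treated and percent. LD50 derived by improved Karber's method: LD50 = lg^-1[xm − i(ΣP − 0.5)], xm log of maximal dose, i log ratio of neighbouring doses; 95% confidence intervals given.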

[6] = Acute toxicity in Kunming mouse assessed as mortality at 4552 mg/kg, ig observed for 14 days relative to control; format: organism-based; conditions: in vivo, po, read-out: Activity; method in brief: as §3
[7] = Acute toxicity in Kunming mouse assessed as mortality at 3965 mg/kg, ig observed for 14 days relative to control; format: organism-based; conditions: in vivo, po, read-out: Activity; method in brief: as §3
MDA-MB-468 [8] = assay: Antitumour activity against human MDA-MB-468 cells xenografted in BALB/c mouse assessed as reduction in tumour volume at 80 mg/kg, ig measured every 2 days for 21 days relative to control; format: functional; parameters: scale not given: the % may be the effect or the level left
Method in brief: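 Female BALB/c nude mice, 6–8 weeks old, were given subcutaneous flank injections of 1.0×10^7 MDA-MB-468 cells in 0.2 ml PBS. At 100 mm³ tumours they were randomized, five per group. Daily gavage in saline with 0.1% Tween 80 at 80 or 100 mg/kg, or vehicle alone. Tumour volume measured every 2 days and body weight daily. Tumours excised and weighed at day 21.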

[9] = Acute toxicity in Kunming mouse assessed as mortality at 5226 mg/kg, ig observed for 14 days relative to control; format: organism-based; conditions: in vivo, po, read-out: Activity; method in brief: as §3
MDA-MB-468 [10] = assay: Induction of cell cycle arrest in human MDA-MB-468 cells assessed as cell accumulation at G2/M phase at 56 uM incubated for 48 hrs by propidium iodide staining-based flow cytometric analysis (reference value: 26.66 %); format: functional; method in brief: as §2
U-251 = assay: Antiproliferation activity against human U251 cells assessed as reduction in cell viability incubated for 72 hrs by MTT assay; format: functional, cell-based; conditions: U-251, 72 h; method in brief: as §1
MDA-MB-468 [11] = assay: Induction of cell cycle arrest in human MDA-MB-468 cells assessed as cell accumulation at G2/M phase incubated for 48 hrs by propidium iodide staining-based flow cytometric analysis; format: functional; method in brief: as §2
MDA-MB-468 [12] = assay: Induction of apoptosis in human MDA-MB-468 cells assessed as late apoptotic cells at 56 uM incubated for 48 hrs by annexin-V-FITC staining based flow cytometric method (reference value: 0.99 %); format: functional
MDA-MB-468 [13] = assay: Induction of cell cycle arrest in human MDA-MB-468 cells assessed as cell accumulation at G0/G1 phase at 14 uM incubated for 48 hrs by propidium iodide staining-based flow cytometric analysis (reference value: 38.94 %); format: functional; method in brief: as §2
Protein smoothened [14] = biological target: T1, Protein smoothened (Homo sapiens, UniProt Q99835); assay: Binding affinity to recombinant human Smo receptor assessed as maximum response at equilibrium by SPR analysis
T1 sequence (Q99835 whole entry): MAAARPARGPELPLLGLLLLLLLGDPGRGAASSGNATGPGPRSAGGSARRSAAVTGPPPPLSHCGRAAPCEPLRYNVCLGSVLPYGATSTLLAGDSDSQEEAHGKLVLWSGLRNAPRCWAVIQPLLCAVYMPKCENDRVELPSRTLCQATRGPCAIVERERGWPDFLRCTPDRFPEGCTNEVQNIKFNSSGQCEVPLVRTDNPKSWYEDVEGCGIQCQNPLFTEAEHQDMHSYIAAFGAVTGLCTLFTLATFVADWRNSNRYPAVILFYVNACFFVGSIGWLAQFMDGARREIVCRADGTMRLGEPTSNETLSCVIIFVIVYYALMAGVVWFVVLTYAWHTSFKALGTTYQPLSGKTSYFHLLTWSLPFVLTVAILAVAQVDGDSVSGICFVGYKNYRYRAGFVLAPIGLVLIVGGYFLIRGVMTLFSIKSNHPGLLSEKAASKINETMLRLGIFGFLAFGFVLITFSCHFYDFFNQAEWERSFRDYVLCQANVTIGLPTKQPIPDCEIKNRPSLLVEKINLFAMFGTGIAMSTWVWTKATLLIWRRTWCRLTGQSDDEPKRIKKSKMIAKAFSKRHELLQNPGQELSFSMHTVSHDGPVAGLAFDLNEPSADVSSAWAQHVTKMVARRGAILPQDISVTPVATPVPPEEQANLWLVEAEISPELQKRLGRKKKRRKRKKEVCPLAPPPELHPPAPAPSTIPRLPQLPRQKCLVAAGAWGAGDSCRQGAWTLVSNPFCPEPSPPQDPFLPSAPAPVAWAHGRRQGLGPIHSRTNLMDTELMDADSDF
Method in brief: (§4)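 Surface plasmon resonance with recombinant Smo protein, run in PBS at a flow rate of 2 μL/s and 4 °C. Analytes were injected at 2.5, 5 and 10 μM. The chip was regenerated with 0.5% SDS:glycine-HCl pH 2.0 (1:1). ka, kd, Rmax, KA and KD came from a global fit of the sensorgrams.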

MDA-MB-468 [15] = assay: Induction of apoptosis in human MDA-MB-468 cells assessed as necrotic cells at 14 uM incubated for 48 hrs by annexin-V-FITC staining based flow cytometric method (reference value: 1.52 %); format: functional
Protein smoothened [16] = biological target: T1, Protein smoothened; assay: Binding affinity to recombinant human Smo receptor assessed as dissociation constant at equilibrium by SPR analysis
MDA-MB-468 [17] = assay: Induction of apoptosis in human MDA-MB-468 cells assessed as early apoptotic cells at 56 uM incubated for 48 hrs by annexin-V-FITC staining based flow cytometric method (reference value: 2.00 %); format: functional
Protein smoothened [18] = biological target: T1, Protein smoothened; assay: Binding affinity to recombinant human Smo receptor assessed as association rate constant by SPR analysis; method in brief: as §4
MDA-MB-468 [19] = assay: Induction of cell cycle arrest in human MDA-MB-468 cells assessed as cell accumulation at G0/G1 phase at 28 uM incubated for 48 hrs by propidium iodide staining-based flow cytometric analysis (reference value: 38.94 %); format: functional; method in brief: as §2
MCF7 = assay: Antiproliferation activity against human MCF7 cells assessed as reduction in cell viability incubated for 72 hrs by MTT assay; format: functional, cell-based; conditions: MCF7, 72 h; method in brief: as §1
AN3-CA = assay: Antiproliferation activity against human AN3CA cells assessed as reduction in cell viability incubated for 72 hr by MTT assay; format: functional, cell-based; method in brief: as §1
Protein smoothened [20] = biological target: T1, Protein smoothened; assay: Displacement of BODIPY-Cyclopamine from wild type Smo receptor (unknown origin) expressed in HEK293 cells incubated for 12 hrs by Hoechst 33342 based fluorescence microscopic method; format: cell-based
Method in brief: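 HEK293 cells were transiently transfected in triplicate with a wild-type Smo plasmid, with expression confirmed by western blot. Cells were loaded with BODIPY-cyclopamine, then given unlabelled cyclopamine (25 μM) or test compound (1 or 25 μM) for 12 h at 37 °C. Nuclei were counterstained with Hoechst 33342. Green fluorescence was imaged by fluorescence microscopy.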

A549 = assay: Antiproliferation activity against human A549 cells assessed as reduction in cell viability incubated for 72 hrs by MTT assay; format: functional, cell-based; conditions: A549, 72 h; method in brief: as §1
MDA-MB-231 [21] = assay: Induction of apoptosis in human MDA-MB-231 cells assessed as decrease in Bcl2 protein expression level incubated for 1 hr by Western blot analysis; format: functional, cell-based
MDA-MB-231 [22] = assay: Induction of apoptosis in human MDA-MB-231 cells assessed as increase in Bax protein expression level incubated for 1 hr by Western blot analysis; format: functional, cell-based

O=C(Nc1ccc(Cl)c(-c2nnc3c(Cl)cccn23)c1)c1ccc(Cl)nc1Cl
IC50 (MDA-MB-468 [1]): 28.6 µM
IC50 (HeLa): 66.3 µM
IC50 (MDA-MB-231 [2]): 29.5 µM
Activity (MDA-MB-468 [3]): 39%
Activity (MDA-MB-468 [4]): 7.71%
mortality at 336 h [5]: 10%
mortality at 336 h [6]: 60%
mortality at 336 h [7]: 50%
Activity (MDA-MB-468 [8]): 64.97%
mortality at 336 h [9]: 70%
Activity (MDA-MB-468 [10]): 42.57%
IC50 (U-251): 85.2 µM
Activity (MDA-MB-468 [11]): Dose-dependent effect
Activity (MDA-MB-468 [12]): 24.1%
Activity (MDA-MB-468 [13]): 30.69%
Rmax (Protein smoothened [14]): 90.5 RU
Activity (MDA-MB-468 [15]): 9.4%
Kd (Protein smoothened [16]): 0.0103 µM
Activity (MDA-MB-468 [17]): 6.53%
Ka (Protein smoothened [18]): 360 M⁻¹ s⁻¹
Activity (MDA-MB-468 [19]): 29.86%
IC50 (MCF7): 61.5 µM
IC50 (AN3-CA): 44.5 µM
Activity (Protein smoothened [20]): Dose-dependent effect
IC50 (A549): 64.9 µM
Activity (MDA-MB-231 [21]): Active
Activity (MDA-MB-231 [22]): Active
